Consider seven sequences from paper PMC10730135 (Human Vaccines & Immunotherapeutics, 2023).

Entries after “also recorded” stand apart in the source; their conditions may differ.

Experiment [1] concerns HLA-A2 molecules on T2 cell surface. The experiment is described as follows: T2 cell binding assay. Also noted: species or system human. Conditions: in words. The method in brief: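 T2 cells (1 × 10^6/mL) incubated 18 h at 37°C, 5% CO2 with 50 µg/mL peptide in RPMI-1640 plus 3 µg/mL human β2-microglobulin; no-peptide blank included. Washed three times in PBS, stained 30 min with FITC anti-HLA-A2, MFI read by flow cytometry. FI = (MFI peptide − MFI blank)/MFI blank. Classes: FI >1.0 high, 0.5–1.0 medium, <0.5 low.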

For the next experiment, the system named is CD8+T cells. The experiment is described as follows: IFN-γ ELISA of DC/CD8+T cell co-culture supernatant. It is filed as cell-based, human. Conditions: for IFN-γ content in culture medium (ELISA): 12th day of co-cultivation of DCs and CD8+T cells, compared with NP-CTL; for capacity of induced CTLs to produce IFN-γ: ELISA and ELISPOT taken together, compared to other peptides of CT23.

The next experiment relates to CTLs. The experiment in a line: IFN-γ ELISPOT of peptide-induced CTLs. It is filed as cell-based, human. Conditions: CTLs 1 × 10^5 cells/well, 20 hours; compared to NP-CTL. The method in brief: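 CTLs from HLA-A2+ donor CD8+ T cells stimulated with DCs loaded with peptide (50 μg/mL) or recombinant protein (100 μg/mL). Ratio 10:1, rhIL-2 20 ng/mL, restimulation days 7 and 12, harvested day 15. Added to anti-IFN-γ-coated wells with PHA positive and background control wells; 20 h at 37°C, 5% CO2. Biotinylated antibody, streptavidin–enzyme conjugate and substrate added; spots counted by analyzer.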

Another experiment deals with U87 (HLA-A *0201+,CT23+). The experiment is described as follows: Cytotoxicity assay. It is filed as cell-based, human. The conditions noted are these: LDH release, effector:target 50:1, 4 h; mean±standard deviation; SD. In short, it runs like this:
(§1)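 Effectors: CD8+ T cells from HLA-A2+ donor PBMCs, co-cultured 10:1 with peptide- or protein-loaded DCs. rhIL-2 20 ng/mL from day 2; restimulated days 7 and 12; collected day 15. Targets grown in RPMI-1640/10% FBS. After 4 h, supernatant incubated with LDH substrate 30 min at RT in the dark, then stopped and read at OD490. Killing % = (experimental − effector and target spontaneous release)/(target maximum − target spontaneous release).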

Experiment [2] relates to OVCAR-3 (HLA-A *0201+, CT23+). The experiment is described as follows: Cytotoxicity assay. The conditions noted are these: LDH release, effector:target 50:1, 4 h; mean±standard deviation; SD. It is filed as cell-based, human. In short, it runs like this:
as §1

Experiment [3] has as its system SKOV3 (HLA-A *0201−, CT23+). The experiment is described as follows: Cytotoxicity assay. It is filed as cell-based, human. The conditions noted are these: LDH release, effector:target 50:1, 4 h. In short, it runs like this:
as §1
A general note: LDH in the medium is a marker of cell lysis.

Experiment [4] deals with T2 cells loaded with peptide P7. The experiment is described as follows: Cytotoxicity assay. The format is cell-based, human. The conditions noted are these: LDH release, effector:target 50:1, 4 h; mean±standard deviation; SD. The method in brief: as §1
Experiment [5] relates to T2 cells without loading peptides. The experiment is described as follows: Cytotoxicity assay. It is filed as cell-based, human. Conditions: LDH release, effector:target 50:1, 4 h. The method in brief:
as §1

For the sequence LLASQSLSI [P6], the “binding affinity to HLA-A2 molecules (class by FI)” value (from here on “binding affinity”) in experiment [1] is “higher binding affinity”. In addition, in the experiment on CD8+T cells, the “IFN-γ content in culture medium (ELISA)” value was “statistical significance compared with NP-CTL” and the “capacity of induced CTLs to produce IFN-γ” value (“capacity of induced CTLs” for short) is “stronger capacity to produce IFN-γ”.

Take VLCSQPVSI [P3]: in experiment [1], the “binding affinity” value is reported as “moderate”.

As to QLPHTEALL [P4], in experiment [1], the “binding affinity” value is listed as “higher binding affinity”. For the same sequence, in the experiment on CD8+T cells, the “IFN-γ content in culture medium (ELISA)” value is “statistical significance compared with NP-CTL” and the “capacity of induced CTLs” value was “stronger capacity to produce IFN-γ”.

Turning to ALLVLCYSI [P7], in experiment [1], the “binding affinity” value was “higher binding affinity; also recorded: highest binding affinity”. In the experiment with CD8+T cells, the “IFN-γ content in culture medium (ELISA)” value is “highest IFN-γ secretion” and the “capacity of induced CTLs” value is “stronger capacity to produce IFN-γ”. Also, in the experiment with CTLs, the “number of IFN-γ-positive cells (ELISPOT)” value was “significant statistical difference”. Further, the “killing rate of peptide-induced CTLs on U87” value with U87 (HLA-A *0201+,CT23+) was 31.42 ± 0.85%. Besides, the “killing rate of peptide-induced CTLs on OVCAR-3” value in experiment [2] is reported as 31.81 ± 9.82%. The “killing effect of peptide-induced CTLs on HLA-A*0201 negative SKOV3 tumor cells” value in experiment [3] is given as “no killing effect; also recorded: did not exhibit any killing effect”. Also, the “killing rate of P7-induced CTLs on T2 cells loaded with peptide P7” value in experiment [4] is 64.95 ± 6.09%. Besides, the “killing effect of P7-induced CTLs on T2 cells without loaded peptide P7” value in experiment [5] is on record as “did not exhibit any significant killing effect; also recorded: no killing effect”.

As for MIMENIQEL [P5], the “binding affinity” value in experiment [1] was “higher binding affinity”.

As to ALLTPTWKA [P1], the “binding affinity” value in experiment [1] is reported as “higher binding affinity”. Further, in the experiment with CD8+T cells, the “IFN-γ content in culture medium (ELISA)” value was “statistical significance compared with NP-CTL” and the “capacity of induced CTLs” value is “stronger capacity to produce IFN-γ”.

As for RLSNNVEEL [P2], the “binding affinity” value in experiment [1] is recorded as “higher binding affinity”.
